High-throughput results deposited in PubChem by several laboratories.
In the library only some 1.3% were active in any assay of this set; here they are far more common.
aDG glyco up = activators of alpha-DG glycosylation, primary screen, uHTS, Pro5-aDG cells, AlphaScreen; activation, % at 10 µM; AID 624168, 2012; alpha-DG glycosylation AlphaScreen (IIH6); 0% Pro5, 100% B10-LARGE cell signal; 360,000 tested, 0.22% active;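 active = activation of at least 8% versus controls, or a plate z-score of at least 8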;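 also: Pro5 are CHO cells carrying HIG-tagged alpha-DG that lacks glycosylation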
CendR NRP1 mod = modulators of CendR peptide binding to NRP-1, primary screen, biochemical, fluorescence polarization, uHTS; Neuropilin-1 (Homo sapiens), O14786; FAM-RPARPAR peptide binding to NRP-1; inhibition, % at 25 µM; 360,000 tested, 0.85% active; AID 602438, 2012;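 active = inhibition or corrected inhibition above about 18%, plus a signal ratio from 0.5 to 1.5, limit read from the data, passing the limit was not always enough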
Tn6 DDE FP = inhibitors of Tn6 peptide binding to fibrin DD(E), primary screen, biochemical, fluorescence polarization, human fibrin, Tn6 probe. Fibrinogen beta chain (Homo sapiens), P02675. Fibrin DD(E) TRITC-Tn6 fluorescence polarization displacement. inhibition, % at 8.3 µM. 370,000 tested, 0.21% active. AID 720509, 2013;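 active = inhibition above a per-campaign cutoff: mean of compounds within control limits plus 3 SD, cut at about 15% in these data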;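 also: 0% = median of all compound wells on the plate and 100% = blocking peptide control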
Target sequence (P02675 whole entry, looked up): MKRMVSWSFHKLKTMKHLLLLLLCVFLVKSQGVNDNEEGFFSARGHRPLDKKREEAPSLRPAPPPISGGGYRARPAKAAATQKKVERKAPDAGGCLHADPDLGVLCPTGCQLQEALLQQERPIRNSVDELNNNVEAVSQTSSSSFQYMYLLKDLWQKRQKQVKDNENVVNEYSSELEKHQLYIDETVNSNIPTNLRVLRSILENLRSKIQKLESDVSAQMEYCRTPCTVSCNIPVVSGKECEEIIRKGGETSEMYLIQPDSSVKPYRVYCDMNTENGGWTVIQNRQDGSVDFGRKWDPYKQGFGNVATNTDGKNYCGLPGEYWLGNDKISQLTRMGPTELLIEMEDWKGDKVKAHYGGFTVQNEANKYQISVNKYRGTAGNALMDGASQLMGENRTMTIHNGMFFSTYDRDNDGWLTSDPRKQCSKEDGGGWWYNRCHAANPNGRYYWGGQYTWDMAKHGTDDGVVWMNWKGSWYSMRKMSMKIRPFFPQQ
Tn7 DDE FP = inhibitors of Tn7 peptide binding to fibrin DD(E), primary screen, biochemical, fluorescence polarization, human fibrin, Tn7 probe. inhibition, % at 8.3 µM. Fibrinogen beta chain (Homo sapiens), P02675. FP displacement of FITC-Tn7 peptide from fibrin DD(E); 0% = median of compound wells per plate. 370,000 tested, 0.13% active. AID 720508, 2013;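 active = inhibition above the mean of compounds falling within the control limits plus 3 SD of them, cut at about 14% in these data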;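 also: 0% = plate median of compound wells and 100% = 10 µM Aha-Tn7 peptide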
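assay system = human clot-derived fibrin DD(E) complex | quantity = Fibrin-DD(E) at 2 µM final | timing = 10 min preincubation, 3 h with tracer, room temperature | signal = fluorescence polarization | measure = percent inhibition | benchmarks = high control wells with 10 µM unlabelled Aha-Tn7 peptide (full inhibition) | replicates = singlicate testing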
The depositor's hits bear a star; / = not tested or not shown; ! = not active in a repeat.

SMILES	aDG glyco up	CendR NRP1 mod	Tn6 DDE FP	Tn7 DDE FP
CCOc1ccc(C2C(C(=O)c3ccc(C)o3)=C(O)C(=O)N2c2cc(C)on2)cc1OC (configuration not stated)	0	21*	-2	2
CCCNC(=O)c1cc(C)no1	0	25*	-2	-10
Nn1c(SCC(=O)NC2CCCCC2)nnc1-c1n[nH]c2c1CCC2	/	/	-5	-5
O=C1CC(N2CCN(Cc3ccc4c(c3)OCO4)CC2)C(=O)N1c1cccc(Cl)c1 (configuration not stated)	0	37*	-6	1
CCOC1=C2[C@H](c3ccccc3)N(S(=O)(=O)c3ccc(C)cc3)[C@H](C(C)C)[C@H]2C(C#N)(C#N)C(C#N)(C#N)C1	/	/	0	-2
O=C(CSc1nnc(-c2cccs2)n1Cc1ccccc1)NCc1ccc2c(c1)OCO2	0	24*	-2	-4
Cc1c(NC(=O)c2cc(-c3ccc(F)cc3)nc3ccccc23)c(=O)n(-c2ccccc2)n1C	0	14	3	-4
CN1CC(c2ccccc2)C2(SC(=S)N(Cc3ccco3)C2=O)C12C(=O)Nc1ccccc12 (configuration not stated)	0	5	2	15*
CC(C)(C)S(=O)(=O)N1C[C@@H]2C(=C(CCO)C[C@@H]3C(=O)N(c4ccccc4)C(=O)[C@@H]32)[C@H]1CCO	/	/	4	-6
CC(C)C[C@H](NC(=O)C1CC1)C(=O)N1CCC[C@H]1C(=O)NCc1ccccc1	/	/	1	2
O=C1NCCN1CCN1CCC(c2cn(-c3ccc(F)cc3)c3ccc(Cl)cc23)CC1	/	/	8	4
CCn1c(COc2ccc(C)cc2)nnc1SCC(=O)Nc1ccccc1-c1ccccc1	/	/	1	0
CCCCNC(=O)N1CCC(c2nc3ccc(Cl)cc3[nH]2)CC1	/	/	8	-3
CCOC(=O)c1c(NC(=O)COC(=O)Cn2cnc3ccccc32)sc2c1CCC(C)C2 (configuration not stated)	0	33*	-1	-14
COc1ccc(S(=O)(=O)N(C)C[C@H]2OCCCC[C@@H](C)Oc3ccc(NC(=O)CCC(F)(F)F)cc3C(=O)N([C@H](C)CO)C[C@@H]2C)cc1	0	-14	-1	0
CCCN(CC1CC1)C(=O)CN1C(=O)C2CCCCN2C(=O)c2ccccc21 (configuration not stated)	/	/	-5	0
O=C(COC(=O)CCCN1C(=O)c2ccccc2C1=O)Nc1ncc(Cl)cc1Cl	0	-28	-2	15*
C[C@@H](c1ccccc1)N1C[C@@H](COCc2ccccc2)Oc2cc(N3CC[C@@H](N(C)C)C3)ccc2S1(=O)=O	1	25*	-1	13
CC(NC(=O)C1CCN(Cc2ccc(Oc3ccccc3)cc2)CC1)c1cccc2ccccc12 (configuration not stated)	2	-8	0	0
Cn1c(CCN2CCCC2)nc2cc(NC(=O)COc3ccc(Cl)cc3)ccc21	0	19*	-1	-1
Cc1cc(=O)oc2cc(OCC(=O)N3CCN(C(=O)C4COc5ccccc5O4)CC3)ccc12 (configuration not stated)	0	0	0	6
O=C(C1CCCN(S(=O)(=O)c2ccccc2[N+](=O)[O-])C1)N1CCN(Cc2ccccc2)CC1 (configuration not stated)	/	/	-7	-2
N#CC1=C(N)NC(SCc2ccc(Cl)cc2)=C(C#N)C12CCCCC2	0	29*	-4	1
Cc1ccc(S(=O)(=O)N2CC[C@@]3(Cc4ccccc4)Cc4ccccc4C[C@@H]23)cc1	/	/	3	-11
C[C@H]1CN([C@@H](C)CO)C(=O)Cc2cc(NC(=O)CCC(F)(F)F)ccc2O[C@H]1CN(C)Cc1ccc(C(F)(F)F)cc1	0	18	1	-8
SMILES	aDG glyco up	CendR NRP1 mod	Tn6 DDE FP	Tn7 DDE FP
O=[N+]([O-])c1ccc(N2CCN(Cc3ccc([N+](=O)[O-])o3)CC2)cc1	0	7	4	-4
COc1ccc(NC(C)C(=O)N/N=C/c2ccccc2OCc2ccc(Br)cc2)cc1 (configuration not stated)	0	22*	-6	-3
CC(C)Oc1cc(NC(=O)CS(=O)CC(=O)N(C)C)c(Cl)cc1Cl (configuration not stated)	0	25*	13	1
COCCCn1c(SCC(=O)N2CCCC2=O)nc2ccccc2c1=O	0	7	2	0
Fc1ccc(C2CCCCN2Cc2nc(CC3CC3)no2)cc1 (configuration not stated)	0	8	-1	1
Cc1ccc(-c2oc3ccccc3c(=O)c2OCC(=O)O)cc1	0	19*	9	-3
C=CCn1c(=O)/c(=C/c2ccc(Cl)cc2)s/c1=C(\C#N)c1nnc2n1CCCCC2	0	1	5	3
COc1cccc2c1cc1c(=O)n(CC(=O)N3CCCCCC3)nc(C)n12	0	24*	6	-2
O=C(CCNC(=O)c1ccc(Cl)cc1)NN1C(=O)NC2(CCCCC2)C1=O	0	20*	2	-5
COC(=O)C1=C(C)NC(C)=C(C(=O)OC)C1C(=O)OC(C)C(=O)c1ccccc1 (configuration not stated)	0	25*!	-2	12
CCOc1ccc(N(CC(=O)N2CCC(Cc3ccccc3)CC2)S(C)(=O)=O)cc1	1	29*	10	-4
CCOC(=O)c1c(=O)n(O)c2ccc(OC)cc2[n+]1[O-]	0	25*	2	0
COc1cccc(CNC(=O)[C@H]2CCCN2C(=O)[C@H]2CCCN2C(=O)c2ccc(F)c(C(F)(F)F)c2)c1	/	/	1	11
CC(C)(C)NC(=O)C12CC3CC(CC(Cl)(C3)C1)C2	0	22*	-9	-7
C[C@H]1[C@@H](OC(=O)NCc2ccccc2Cl)CC[C@@]23CCCN2C(=O)CCC[C@@H]13	/	/	6	4
CC(=O)N1N=C(c2c(-c3ccccc3)c3cc(C)ccc3[nH]c2=O)CC1c1ccco1 (configuration not stated)	0	-3	-8	4
Cc1ccc(Cl)cc1N1CCN(C(=O)CN(C2CCCCC2)S(C)(=O)=O)CC1	5	6	-5	-3
COc1ccccc1Nc1nc(Cl)nc(Nc2ccccc2OC)n1	0	26*	-7	-1
O=C(OCc1cc(=O)n2ccsc2n1)c1ccc(OC(F)F)cc1	0	-3	-3	-4
CC1(C(=O)NS(=O)(=O)c2ccccc2)CCN1C(=O)c1ccc(C2CCCCC2)cc1 (configuration not stated)	0	-3	1	-3
COc1ccccc1CNC(=O)CCS(=O)(=O)c1ccc2c(c1)CCN2C(C)=O	5.3*	12	-5	-1
